This sample holds only a part of the variants without activity.
B1: tRNA (parent)
chain: GUUCCGUUGGCGUAAUGGUAACGCGUCUCCCUCCUAAGGAGAAGACUGCGGGUUCGAGUCCCGUACGGAACG

Variants of: B1
Test: yeast fitness relative to wild type (ratio to wild type); higher = fitter; tRNA-Arg(CCU), competitive growth, 37 C, YPD
How it was run: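 The tRNA-Arg(CCU) gene variants were made by chemical synthesis with a 3% per-site mutation rate at 69 sites and inserted at the native genomic locus of Saccharomyces cerevisiae. After pooling, the strains were competed in YPD at 37°C for 24 hours in six parallel replicates. Gene amplicons from the start population and each end population were read by 100-nucleotide paired-end sequencing, and Darwinian fitness relative to wild type was taken from genotype frequency changes. Genotypes needed ≥ 100 starting reads, and estimates < 0.5 were set to 0.5.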

Variant	yeast fitness
G6A C31A U47G C62A	≤ 0.5
G6A G38A A40C G56A C60U C61G	≤ 0.5
G6A G9C G23A U26C A40U A42U	≤ 0.5
G6A C29U A57G U59C C62U	≤ 0.5
G6A G9C C11G C34U A57G	0.54
G6A G10A G18A C27G A37G G38A	≤ 0.5
G6A G18U C24A U32A G38A A43G A45U G52A	0.641
G6A C30G C60G G68A	≤ 0.5
G6A U8A C11U	≤ 0.5
G6A G23C C30G G39C	≤ 0.5
G6A U8A G23C	≤ 0.5
G6A G44A G51C C66U	≤ 0.5
G6A C22U A42C	0.605
G6A G9C C11G C34U G68A	0.574
G6A C11U C24U	≤ 0.5
G6A C34U A65C	0.54
G6A C31U G41C A42U C66U	≤ 0.5
G6A G25A U59C	≤ 0.5
G6A G12C C34U A70U	0.671
G6A C31A G41A A45U G58C	≤ 0.5
G6A G48A A65C	0.541
G6A C29A C30G C61U A70G	≤ 0.5
G6A C22G U54G A69U	≤ 0.5
G6A C24U A45C C61G	≤ 0.5

Variant	yeast fitness
G6A C31A U47C G67A	≤ 0.5
G6A G12A A15C C24A	≤ 0.5
G6A C62U	0.921
G6A G9C C11G G48C U59A	≤ 0.5
G6A G67A	0.872
G6A C24G	0.625
G6A G41A C62U	0.619
G6A G39A	0.916
G6A C49U A57C A65C A70C	≤ 0.5
G6A G9C A21C C30U	≤ 0.5
G6A G17C G18C A45G	≤ 0.5
G6A G10A	0.859
G6A C22G G44C A70C	≤ 0.5
G6A C30U C33U C46U	≤ 0.5
G6A G12C U16A A21C	≤ 0.5
G6A G10C C24U C34U A36U C46A	≤ 0.5
G6A C33G C34G	≤ 0.5
G6A C33G C34G A43U C61A	≤ 0.5
G6A C24U G38A C61G C66U A69U	≤ 0.5
G6A C34G G52C A65U	≤ 0.5
G6A G38C C66U	0.532
G6A C30U C49A	≤ 0.5
G6A G9C A21C C30U A45U	≤ 0.5
G6A C49U G63A	0.688

Variant	yeast fitness
G6A U8A G52A G56C	≤ 0.5
G6A C30U G67A	0.586
G6A G39A G41A A65G	0.613
G6A C22U C34G G56C	0.693
G6A C34A	0.739
G6A C34G	0.569
G6A C31U C46A A57U C60U	≤ 0.5
G6A G9A A14U G63A	0.747
G6A G50A U53G A69G	≤ 0.5
G6A C24U C61G C66U A70G	≤ 0.5
G6A G23C C61U	≤ 0.5
G6A C29G U47C U59A	≤ 0.5
G6A G12A U54C C60G	≤ 0.5
G6A U8A C24U A40U	0.684
G6A C22G G52C G58C A65U	≤ 0.5
G6A C22U A40C A69U	0.63
G6A C22G C62G	≤ 0.5
G6A G50A A65U	≤ 0.5
G6A G38C U54A A65C	≤ 0.5
G6A C24A A43C G52C C66G A69G	≤ 0.5
G6A G9C C29U C55G	≤ 0.5
G6A C29U C33G G67A	≤ 0.5
G6A G9C A21G	0.537
G6A C27A	0.707

Variant	yeast fitness
G6A G41A G51C	≤ 0.5
G6A C22G U47A G67U A70C	≤ 0.5
G6A G25A A69U	0.68
G6A C24A U53C A57C A65U	≤ 0.5
G6A C22G A42C C62U	≤ 0.5
G6A C11A U54G	0.563
G6A C49A	0.625
G6A C49G	0.904
G6A G10C A15U A70G	≤ 0.5
G6A C31G A43C C49A U54C	≤ 0.5
G6A C11U U13C C27G	0.507
G6A G17C C31G G50U U53A	0.559
G6A G56A G67U	≤ 0.5
G6A G25A C34A G58A	≤ 0.5
G6A C11U U26A C33A A43G	≤ 0.5
G6A C24G U35A G48C	0.54
G6A G23C C49G G50A U53G A57G	≤ 0.5
G6A C31U	0.933
G6A C31G	0.975
G6A C31A	0.819
G6A C22G C31U	0.771
G6A C62G A70G	≤ 0.5
G6A C11G U35A A37U	≤ 0.5
G6A G10C U54C	≤ 0.5

Variant	yeast fitness
G6A C11A G52U	≤ 0.5
G6A C49G C61U A69G	≤ 0.5
G6A C66A	0.879
G6A C66G	0.683
G6A G68C	0.754
G6A C11U U13C A70G	≤ 0.5
G6A C22U C30G A36G C62U A65U	≤ 0.5
G6A G44U C66U	0.601
G6A C11U	0.801
G6A G17A	0.633
G6A G17C	0.744
G6A G17C G51A	≤ 0.5
G6A C27G A36U C46U G67A	≤ 0.5
G6A G18A	0.824
G6A C11U C22U	0.566
G6A C31A C55G C66A	≤ 0.5
G6A G39C C55G	≤ 0.5
G6A C31G C55U	0.537
G6A C34G A37G A57G A70C	≤ 0.5
G6A C24U A65U	≤ 0.5
G6A C11G A21G C24A G52A C60A A69G	≤ 0.5
G6A G10C G63A	≤ 0.5
G6A C29U C31A C34U G56A	≤ 0.5
G6A C11G C33G A70U	≤ 0.5

Variant	yeast fitness
G6A C11U C30U G67A	≤ 0.5
G6A U8A A42U	≤ 0.5
G6A G25C C33U G48A G63A	≤ 0.5
G6A C24G C34G	≤ 0.5
G6A C31A U59C A70U	≤ 0.5
G6A G51A C60G	≤ 0.5
G6A C31G G41A	≤ 0.5
G6A G25A A40C A57C C61A G67A	≤ 0.5
G6A C46G	0.937
G6A C46U	0.976
G6A G17A U19G	0.512
G6A C33A G58A A65C G67A	≤ 0.5
G6A G18C A37C C60A U64A	≤ 0.5
G6A G10A G17A	0.55
G6A C31A A69U	0.506
G6A G9C	0.81
G6A G23C C49G U53G A57G	0.567
G6A G39A G52C C55G	≤ 0.5
G6A C22G U47A A65G	≤ 0.5
G6A U7C G41A A42C G50C A70G	0.593
G6A G9C A42U	≤ 0.5
G6A G18C C49A C61G	≤ 0.5
G6A C11G C24U	≤ 0.5
G6A C61U A69U	0.632

Variant	yeast fitness
G6A G41A A42C G50C A70G	0.543
G6A G41C A43G C49U	0.745
G6A G12C U16A	0.799
G6A G23U C24G U35A G48C	≤ 0.5
G6A G18C A21C C33A	0.605
G6A C34G C62U G68A	≤ 0.5
G6A C24U U47C	0.751
G6A G12C C49G	≤ 0.5
G6A C27A G50A A69U	0.542
G6A C46U G50A C61G	≤ 0.5
G6A C22G A37G U47A A70C	≤ 0.5
G6A U7G C22G G50A	≤ 0.5
G6A G12C	0.855
G6A G9U C11U A70C	0.533
G6A C33G A43U	0.574
G6A C33U C34U C62G	≤ 0.5
G6A C30U C62A	≤ 0.5
G6A C11A G17A U35G U59C	≤ 0.5
G6A C11G C22G U54A	≤ 0.5
G6A C22G U35C C55G	≤ 0.5
G6A G58A G68C	0.649
G6A C24U G48C	0.618
G6A G9C G44C G67A	0.649

— the RNAGym collection of RNA variant scans (doi:10.1126/science.aae0568)
